Kir21 inh = Kir2.1 (mouse) channel inhibition; P35561; HEK293-Kir2.1, FluxOR thallium flux fluorescence; stronger effect = lower value; B-score at 10 µM; 0.85% of 310,000 active; AID 1672;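 active = fluorescence ratio B-score at or below minus 3 SD of library scores, with starting-brightness B-score within 2 SD, cut at about -4.2 in these data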;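 also: channel flux triggered by added potassium and thallium sulfate stimulus; B-score of peak minus minimum fluorescence over baseline after thallium stimulus; more negative B-score means stronger Kir2.1 block with less thallium influx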
KCNK9 block = blocks the human KCNK9 two-pore domain potassium channel. B-score at 10 µM. AID 488922. HEK293 KCNK9, FluxOR thallium flux fluorescence; stronger effect = lower value. Q9NPC2. 1.2% of 310,000 active;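 active = ratio B-score over 3 SD below the library mean, with starting fluorescence within 5 SD of its mean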;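 also: negative B-score means less thallium flux so channel inhibition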
Target sequence (Q9NPC2 whole entry, looked up, the tested form may be a part): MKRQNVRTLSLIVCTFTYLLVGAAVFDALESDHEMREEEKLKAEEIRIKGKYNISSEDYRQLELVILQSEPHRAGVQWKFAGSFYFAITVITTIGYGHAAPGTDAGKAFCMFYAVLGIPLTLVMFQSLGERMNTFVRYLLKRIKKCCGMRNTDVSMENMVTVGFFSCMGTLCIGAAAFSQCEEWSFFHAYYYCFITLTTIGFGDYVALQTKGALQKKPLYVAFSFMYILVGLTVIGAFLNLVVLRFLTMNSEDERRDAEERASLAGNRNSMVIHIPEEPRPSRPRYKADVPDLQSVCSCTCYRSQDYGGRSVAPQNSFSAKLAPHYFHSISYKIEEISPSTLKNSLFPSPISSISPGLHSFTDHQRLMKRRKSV
hERG rescue = shields human hERG channel from block by proarrhythmic agents. AID 1511. 0.51% of 310,000 active. activation (rescue from dofetilide block), less the hit threshold, % at 10 µM. Q12809. CHO-hERG, FluxOR thallium flux, dofetilide IC70 present;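 active = activation above the mean of controls blocked by dofetilide plus 5 SD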;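 also: thallium influx through hERG after potassium depolarization seen as dye fluorescence rise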
KCNK3 inh = human KCNK3 channel inhibition, primary screen. O14649. AID 602410. B-score at 10 µM. 0.84% of 340,000 active. CHO-KCNK3 thallium flux, FluxOR fluorescence; stronger effect = lower value;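 active = B-score under library mean minus 4 SD, starting fluorescence ratio at most library mean plus 5 SD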;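 also: more negative B-score means stronger inhibition of thallium flux through KCNK3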
KCNQ1 act = potentiates or activates the human KCNQ1 potassium channel. CHO-K1 KCNQ1, thallium flux FluxOR fluorescence; stronger effect = higher value. B-score at 10 µM. 0.35% of 310,000 active;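 active = fluorescence ratio B-score, a plate-corrected score, at least three library SD, with initial intensity B-score within 5 SD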
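assay system = KCNQ1-transfected CHO-K1 cells | medium = assay buffer with matched DMSO | probe or stimulus = depolarizing K+/Tl+ stimulus, K2SO4 and Tl2SO4 each 12.5 mM in 5x stock | dosing = single dose | incubation = dye 90 min, compound 20 min, room temperature | detection = kinetic FluxOR fluorescence, 10 s baseline plus 110 s post-stimulus | evaluation = ratio B score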
KCNQ1 inh = blocks the human KCNQ1 potassium channel. P51787. B-score at 10 µM. 1.3% of 310,000 active. CHO-K1 KCNQ1, FluxOR thallium flux fluorescence; stronger effect = higher value;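 active = compounds whose thallium flux B-score, printed positive for inhibition, exceeds three library SD while starting fluorescence stays within three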;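 also: channel opened by potassium depolarization with thallium stimulus after 20 min compound exposure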
* marks the source's active call; other numbers are inactive results. Shown are actives, neighbours in structure and some others; about 3.7% of the full set was active somewhere.

O=C(CSc1nnc(SCc2cccc3ccccc23)s1)N/N=C/c1c[nH]c2ccccc12 was read as Kir21 inh 0.08, KCNK9 block inactive, hERG rescue -1, KCNK3 inh inactive, KCNQ1 act inactive and KCNQ1 inh inactive.
Cc1cc(C)cc(N2C(N)=NC(N)=NC2c2ccccc2F)c1 (stereo not drawn) was read as Kir21 inh 1.6, KCNK9 block inactive, hERG rescue -4, KCNK3 inh inactive, KCNQ1 act inactive and KCNQ1 inh inactive.
Screening COc1ccc(-c2c[n+]3c4n2CCCCC4=C(c2ccccc2)C3)cc1 returned Kir21 inh -1.7, KCNK9 block inactive, hERG rescue -33, KCNK3 inh inactive, KCNQ1 act inactive and KCNQ1 inh 7*.
Screening COc1cc(OC)c(OC)cc1CN1CCN(Cc2ccco2)CC1 returned Kir21 inh 0.78, KCNK9 block inactive, hERG rescue -6, KCNK3 inh inactive, KCNQ1 act inactive and KCNQ1 inh inactive.
Cc1ccc(C(=O)CSc2nc3ccccc3c(=O)n2-c2ccccc2)s1 was read as Kir21 inh -0.44, KCNK9 block inactive, hERG rescue -3, KCNK3 inh inactive, KCNQ1 act inactive and KCNQ1 inh inactive.
For CC(=O)NC(CC(=O)NNC(=O)c1cccs1)c1ccccc1 (stereo not drawn) the results were Kir21 inh 1.6, KCNK9 block inactive, hERG rescue -14, KCNK3 inh inactive, KCNQ1 act inactive and KCNQ1 inh inactive.
Screening Cc1ccc(C2C3=C(NCCN=C3c3ccccc3)C(=O)N2c2ccccc2)cc1 (stereo not drawn) returned Kir21 inh -8.8*, KCNK9 block inactive, hERG rescue -14, KCNK3 inh inactive, KCNQ1 act inactive and KCNQ1 inh inactive.
`COc1ccc(NC(=O)Nc2cc(C)ccc2F)cc1` gave Kir21 inh -0.72, KCNK9 block inactive, hERG rescue 5.1*, KCNK3 inh inactive, KCNQ1 act inactive and KCNQ1 inh inactive.
Screening O=C(NC(=S)Nc1cccc(Cl)c1N1CCCCC1)c1ccco1 returned Kir21 inh 0.41, KCNK9 block inactive, hERG rescue 3, KCNK3 inh inactive, KCNQ1 act 16* and KCNQ1 inh inactive.
CC1Cc2ccccc2N1C(=S)NC(=O)c1cccc(Br)c1 (stereo not drawn) was read as Kir21 inh -0.9, KCNK9 block inactive, hERG rescue 80*, KCNK3 inh inactive, KCNQ1 act 92* and KCNQ1 inh inactive.
For CCOC(=O)c1cc2c(=O)n3ccccc3nc2n(Cc2ccco2)c1=NC(=O)c1cccc(OC)c1 the results were Kir21 inh -0.78, KCNK9 block inactive, hERG rescue -21, KCNK3 inh inactive, KCNQ1 act inactive and KCNQ1 inh 7*.
`CCN1CCN(CCCNC(=O)c2ccc(/C=C3/Sc4ccccc4N(Cc4ccccc4F)C3=O)cc2)CC1` gave Kir21 inh 1.2, KCNK9 block -6.7*, hERG rescue -34, KCNK3 inh inactive, KCNQ1 act inactive and KCNQ1 inh 7*.
COc1ccc(C(=O)C/C(=C\C(=O)c2ccc(C)cc2)c2ccccc2)cc1 was read as Kir21 inh -1.5, KCNK9 block inactive, hERG rescue -13, KCNK3 inh inactive, KCNQ1 act inactive and KCNQ1 inh 6*.
Screening CC[C@]12c3[nH]c4ccc(OC)cc4c3CCN1C(=O)C(CC(=O)NCCCOC)C[C@@H]2C(=O)N1CCN(C(=O)C2CC2)CC1 (stereo partly drawn) returned KCNK3 inh inactive.
`CCCCN(CCCC)S(=O)(=O)c1ccc(NC(=O)c2ccc([N+](=O)[O-])cc2Cl)cc1` gave Kir21 inh -3.5, KCNK9 block inactive, hERG rescue -7, KCNK3 inh inactive, KCNQ1 act inactive and KCNQ1 inh 7*.
`CC(=O)c1ccc(-c2nnc(CCC(=O)N(C)Cc3cccc4cnccc34)o2)s1` gave Kir21 inh 0.38, KCNK9 block inactive, hERG rescue -14, KCNK3 inh inactive, KCNQ1 act inactive and KCNQ1 inh inactive.
CCOc1ccc2[nH]c(=O)c(CN(Cc3nnnn3Cc3ccco3)C3CCCCC3)cc2c1 was read as Kir21 inh -0.63, KCNK9 block inactive, hERG rescue -14, KCNK3 inh -10*, KCNQ1 act inactive and KCNQ1 inh inactive.
`CC(=O)NC12CC3CC(C1)CC(C(=O)Oc1ccc(N(C)S(=O)(=O)c4cc(C)ccc4C)cc1)(C3)C2` gave Kir21 inh 1.1, KCNK9 block inactive, hERG rescue -8, KCNK3 inh inactive, KCNQ1 act inactive and KCNQ1 inh 6*.
CCCCOC(=O)C1=C(C)NC(=O)NC1c1ccc([N+](=O)[O-])s1 (stereo not drawn) was read as Kir21 inh -0.55, KCNK9 block inactive, hERG rescue -6, KCNK3 inh inactive, KCNQ1 act inactive and KCNQ1 inh inactive.
Screening CC(OC(=O)CCC1CCCCC1)C(=O)Nc1ccc(S(N)(=O)=O)cc1 (stereo not drawn) returned Kir21 inh 0.59, KCNK9 block inactive, hERG rescue -7, KCNK3 inh inactive, KCNQ1 act inactive and KCNQ1 inh inactive.
For C/C(=N\NC(=O)c1ccccc1[N+](=O)[O-])c1ccc(Br)s1 the results were Kir21 inh 0.45, KCNK9 block inactive, hERG rescue -12, KCNK3 inh inactive, KCNQ1 act inactive and KCNQ1 inh inactive.
`CC[n+]1c(/C=C/Nc2ccccc2)oc2ccc(OC)cc21` gave Kir21 inh -3.2, KCNK9 block inactive, hERG rescue -14, KCNK3 inh inactive, KCNQ1 act inactive and KCNQ1 inh inactive.
Screening CSc1nnc(N2C(=O)C(O)=C(C(=O)c3ccco3)C2c2cccc(Cl)c2)s1 (stereo not drawn) returned Kir21 inh -3.5, KCNK9 block inactive, hERG rescue -21, KCNK3 inh inactive, KCNQ1 act inactive and KCNQ1 inh 9*.
Cc1ccccc1C(=O)Nc1ccnn1C1CCN(C(=O)c2ccoc2)CC1 was read as Kir21 inh 1.1, KCNK9 block inactive, hERG rescue -7, KCNK3 inh inactive, KCNQ1 act inactive and KCNQ1 inh inactive.
Screening O=Cc1ccnc(-c2ccc(OC(=O)c3ccco3)cc2)n1 returned Kir21 inh -5.4*, KCNK9 block inactive, hERG rescue -18, KCNK3 inh inactive, KCNQ1 act inactive and KCNQ1 inh inactive.
Screening CCN1C(=O)/C(=C/c2ccc(C)s2)NC1=S returned Kir21 inh -0.11, KCNK9 block inactive, hERG rescue 10*, KCNK3 inh inactive, KCNQ1 act 10* and KCNQ1 inh inactive.
Screening COc1ccc(-n2c(-c3ccc(Br)cc3)c[n+]3c2CCc2ccccc2-3)cc1 returned Kir21 inh -5.9*, KCNK9 block inactive, hERG rescue -25, KCNK3 inh inactive, KCNQ1 act inactive and KCNQ1 inh 10*.
O=C1Nc2cc(C(=O)NCCCN3CCCC3)ccc2S/C1=C\c1ccccc1 was read as Kir21 inh -4.9*, KCNK9 block inactive, hERG rescue -24, KCNK3 inh inactive, KCNQ1 act inactive and KCNQ1 inh inactive.

Bioassay records from PubChem.
